Test results as given in paper PMC4651821 (Clinical & experimental metastasis, 2015).
Where two headings read alike, the source gives them in different places.

Experiments:
[1] = target: T1, FAK (Homo sapiens, UniProt Q05397); assay: FAK Omnia Kinase Assay; conditions: read-out: biochemical IC50 for FAK inhibition
Procedure, shortened: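 GST-tagged full-length FAK phosphorylated a sulfonamido-oxine (SOX)-containing peptide substrate, read by chelation-enhanced fluorescence (Omnia). Test compound was run as an 11-point threefold serial dilution at final 0.17–10,000 nM or 0.12–7250 nM, in triplicate. IC50 was derived from the curves.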

[2] = target: T1, FAK; assay: Kinase Profiling System with ADP-Glo Kinase Assay, 192 kinases; assay type: biochemical; conditions: OXA-11 concentration of 100 nM
[3] = target: T1, FAK; assay: Cell-based kinase assay in cell lysates
[4] = target: PYK2 (Homo sapiens, UniProt Q14289); assay: Cell-based kinase assay in cell lysates
Sequence of PYK2 (Q14289 whole entry): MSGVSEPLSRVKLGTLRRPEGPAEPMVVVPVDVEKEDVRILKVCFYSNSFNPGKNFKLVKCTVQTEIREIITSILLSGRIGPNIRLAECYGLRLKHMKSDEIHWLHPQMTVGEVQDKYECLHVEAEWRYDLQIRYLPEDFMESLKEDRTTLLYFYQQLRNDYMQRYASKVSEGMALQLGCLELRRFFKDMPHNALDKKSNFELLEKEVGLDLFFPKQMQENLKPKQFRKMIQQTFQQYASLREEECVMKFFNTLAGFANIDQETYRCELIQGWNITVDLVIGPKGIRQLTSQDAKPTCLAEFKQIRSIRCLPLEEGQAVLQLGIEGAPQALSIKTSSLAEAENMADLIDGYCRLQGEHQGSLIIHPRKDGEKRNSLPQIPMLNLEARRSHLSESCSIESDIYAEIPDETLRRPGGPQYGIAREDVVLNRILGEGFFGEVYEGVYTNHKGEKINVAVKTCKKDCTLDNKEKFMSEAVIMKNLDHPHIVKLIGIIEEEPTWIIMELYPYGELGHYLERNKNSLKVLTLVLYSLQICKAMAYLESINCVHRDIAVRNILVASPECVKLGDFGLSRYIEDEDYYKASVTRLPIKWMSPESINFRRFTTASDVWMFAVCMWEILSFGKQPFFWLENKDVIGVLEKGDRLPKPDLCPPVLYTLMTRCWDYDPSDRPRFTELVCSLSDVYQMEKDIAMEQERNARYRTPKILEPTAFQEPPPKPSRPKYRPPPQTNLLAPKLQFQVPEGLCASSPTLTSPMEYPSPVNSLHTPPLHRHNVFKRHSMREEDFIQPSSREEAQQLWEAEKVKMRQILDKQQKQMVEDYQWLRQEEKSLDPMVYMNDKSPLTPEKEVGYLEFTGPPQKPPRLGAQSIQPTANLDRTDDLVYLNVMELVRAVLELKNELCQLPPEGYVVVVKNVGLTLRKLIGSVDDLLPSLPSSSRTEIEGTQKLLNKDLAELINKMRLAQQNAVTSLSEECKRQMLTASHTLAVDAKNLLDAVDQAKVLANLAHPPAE

[5] = target: Insulin receptor (Homo sapiens, UniProt P06213); assay: Cell-based kinase assay in cell lysates
Sequence of Insulin receptor (P06213 763-1382 limits assumed): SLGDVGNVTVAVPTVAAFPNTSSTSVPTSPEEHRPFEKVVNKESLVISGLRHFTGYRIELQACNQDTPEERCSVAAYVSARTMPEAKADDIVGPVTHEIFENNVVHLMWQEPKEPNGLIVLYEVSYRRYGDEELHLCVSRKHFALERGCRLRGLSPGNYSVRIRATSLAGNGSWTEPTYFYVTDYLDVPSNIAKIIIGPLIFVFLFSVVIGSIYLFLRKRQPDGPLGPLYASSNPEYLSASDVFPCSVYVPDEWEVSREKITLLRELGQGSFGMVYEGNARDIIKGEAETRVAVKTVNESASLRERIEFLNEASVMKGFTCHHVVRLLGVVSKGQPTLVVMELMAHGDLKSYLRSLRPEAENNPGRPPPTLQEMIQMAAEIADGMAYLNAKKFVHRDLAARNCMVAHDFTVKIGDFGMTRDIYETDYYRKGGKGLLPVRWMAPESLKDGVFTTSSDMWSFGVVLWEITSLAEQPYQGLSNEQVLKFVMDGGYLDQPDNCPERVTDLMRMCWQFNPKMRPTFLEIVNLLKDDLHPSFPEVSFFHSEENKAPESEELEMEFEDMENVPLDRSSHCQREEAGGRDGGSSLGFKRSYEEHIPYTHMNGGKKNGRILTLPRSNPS
Sequence of Insulin receptor (P06213 28-758 partner limits assumed): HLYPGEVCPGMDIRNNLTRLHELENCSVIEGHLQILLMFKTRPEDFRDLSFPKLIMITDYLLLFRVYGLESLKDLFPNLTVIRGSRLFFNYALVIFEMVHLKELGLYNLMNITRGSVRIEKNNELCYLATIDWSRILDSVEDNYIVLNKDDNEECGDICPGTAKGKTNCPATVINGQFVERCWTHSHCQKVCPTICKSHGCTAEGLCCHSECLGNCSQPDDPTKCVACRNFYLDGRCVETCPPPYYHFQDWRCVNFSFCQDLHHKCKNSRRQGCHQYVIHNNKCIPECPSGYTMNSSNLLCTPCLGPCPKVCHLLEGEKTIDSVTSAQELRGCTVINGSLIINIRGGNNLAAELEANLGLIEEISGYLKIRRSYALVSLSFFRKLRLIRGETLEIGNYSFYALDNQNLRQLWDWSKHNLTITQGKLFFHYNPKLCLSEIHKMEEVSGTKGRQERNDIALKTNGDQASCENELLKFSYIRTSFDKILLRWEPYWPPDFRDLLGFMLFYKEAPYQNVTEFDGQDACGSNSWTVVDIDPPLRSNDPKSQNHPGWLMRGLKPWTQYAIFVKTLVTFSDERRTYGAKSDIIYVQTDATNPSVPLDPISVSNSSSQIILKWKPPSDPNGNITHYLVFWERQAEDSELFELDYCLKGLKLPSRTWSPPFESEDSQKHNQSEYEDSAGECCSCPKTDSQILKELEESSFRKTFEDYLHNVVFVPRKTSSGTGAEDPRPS

[6] = target: SRC (Homo sapiens, UniProt P12931); assay: Cell-based kinase assay in cell lysates
Sequence of SRC (P12931 whole entry): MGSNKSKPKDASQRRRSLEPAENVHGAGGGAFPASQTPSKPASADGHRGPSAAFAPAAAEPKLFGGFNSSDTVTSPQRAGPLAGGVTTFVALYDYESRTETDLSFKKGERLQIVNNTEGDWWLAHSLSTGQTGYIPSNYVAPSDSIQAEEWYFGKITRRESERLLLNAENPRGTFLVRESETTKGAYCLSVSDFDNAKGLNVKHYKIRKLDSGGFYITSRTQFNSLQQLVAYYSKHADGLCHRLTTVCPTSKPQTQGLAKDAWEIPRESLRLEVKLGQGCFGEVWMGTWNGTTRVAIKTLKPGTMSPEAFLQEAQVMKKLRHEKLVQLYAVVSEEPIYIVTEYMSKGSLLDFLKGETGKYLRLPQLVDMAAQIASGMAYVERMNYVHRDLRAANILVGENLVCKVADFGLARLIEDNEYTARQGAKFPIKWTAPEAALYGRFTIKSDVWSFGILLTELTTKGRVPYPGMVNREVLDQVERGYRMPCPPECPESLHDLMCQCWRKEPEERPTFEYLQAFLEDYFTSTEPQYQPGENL

[7] = target: FAK (Mus musculus, UniProt P34152); assay: Cellular mechanistic FAK inhibition, 4T1 cell lysates; assay type: cell-based; conditions: read-out: OXA-11 IC50 (nM) for FAK, 4T1 mammary carcinoma cells
[8] = target: FAK (Rattus norvegicus, UniProt O35346); assay: Cellular mechanistic FAK inhibition, RMC cell lysates; assay type: cell-based; conditions: read-out: OXA-11 IC50 (nM) for FAK, RMC kidney mesangial cells
[9] = target: T1, FAK; assay: Cellular mechanistic FAK inhibition, MDA-MB-361 cell lysates; assay type: cell-based; conditions: read-out: OXA-11 IC50 (nM) for FAK, MDA-MB-361 breast adenocarcinoma metastasis cells
[10] = test system: FAK; assay: Cellular mechanistic FAK inhibition, MDCK cell lysates; assay type: cell-based; conditions: read-out: OXA-11 IC50 (nM) for FAK, Dog, MDCK kidney epithelial cells
[11] = test system: FAK; assay: Cellular mechanistic FAK inhibition, CMMT cell lysates; assay type: cell-based; conditions: read-out: OXA-11 IC50 (nM) for FAK, Monkey, CMMT mammary gland epithelial cells
[12] = target: T2, pFAK [Y397] (Homo sapiens, UniProt Q05397); assay: pFAK [Y397] sandwich ELISA in IGROV1 cells; assay type: cell-based; conditions: read-out: IC50 of pFAK [Y397] inhibition; IGROV1 ovarian cancer cells in vitro
T2 sequence (Q05397 whole entry): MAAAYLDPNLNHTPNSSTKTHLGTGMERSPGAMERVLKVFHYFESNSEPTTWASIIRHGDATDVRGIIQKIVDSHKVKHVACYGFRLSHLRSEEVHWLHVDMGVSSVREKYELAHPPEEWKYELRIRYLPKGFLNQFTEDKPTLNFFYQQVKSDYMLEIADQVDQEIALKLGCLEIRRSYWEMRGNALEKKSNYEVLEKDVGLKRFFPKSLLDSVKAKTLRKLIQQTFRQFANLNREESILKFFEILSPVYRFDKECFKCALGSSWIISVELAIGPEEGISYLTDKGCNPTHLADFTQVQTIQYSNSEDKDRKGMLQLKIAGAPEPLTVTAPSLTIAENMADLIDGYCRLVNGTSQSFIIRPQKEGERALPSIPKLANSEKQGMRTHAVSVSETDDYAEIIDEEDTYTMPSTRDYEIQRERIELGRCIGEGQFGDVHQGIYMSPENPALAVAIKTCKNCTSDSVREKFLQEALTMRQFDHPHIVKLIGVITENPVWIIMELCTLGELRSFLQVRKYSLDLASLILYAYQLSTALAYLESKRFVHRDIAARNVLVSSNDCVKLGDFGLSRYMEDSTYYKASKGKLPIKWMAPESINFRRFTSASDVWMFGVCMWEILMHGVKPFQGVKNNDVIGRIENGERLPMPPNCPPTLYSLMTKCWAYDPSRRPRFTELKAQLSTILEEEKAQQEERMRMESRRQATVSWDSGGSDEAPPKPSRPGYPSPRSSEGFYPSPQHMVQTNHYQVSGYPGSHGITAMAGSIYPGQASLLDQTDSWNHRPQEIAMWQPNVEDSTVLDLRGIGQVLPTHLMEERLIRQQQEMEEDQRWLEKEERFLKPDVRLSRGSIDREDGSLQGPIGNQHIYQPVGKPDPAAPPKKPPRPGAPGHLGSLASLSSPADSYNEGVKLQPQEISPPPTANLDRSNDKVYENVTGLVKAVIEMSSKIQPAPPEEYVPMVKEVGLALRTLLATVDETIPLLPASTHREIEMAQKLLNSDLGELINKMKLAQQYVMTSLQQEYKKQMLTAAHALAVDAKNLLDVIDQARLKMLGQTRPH

[13] = test system: TOV21G cells; assay: Apoptosis, caspase 3/7 activity; assay type: cell-based, human; conditions: read-out: EC50 promotion of apoptosis, 3-D culture
[14] = test system: IGROV1 cells; assay: Apoptosis, caspase 3/7 activity; assay type: cell-based, human; conditions: read-out: EC50 promotion of apoptosis, 3-D culture
[15] = test system: TOV21G tumors; assay: Tumor growth inhibition, TOV21G xenografts in nude mice; assay type: in vivo, mouse
Procedure, shortened: (§1)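 TOV21G or MDA-MB-361 cells were implanted subcutaneously in athymic nude mice and grown to a standardized size (n = 8 per group). Test compound was given daily by gavage at 20–120 mg/kg for 3 weeks. Tumor size was measured and body weight recorded during treatment.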

[16] = target: T2, pFAK [Y397]; assay: PK/PD of pFAK [Y397] inhibition in xenograft tumors; assay type: in vivo, mouse
Procedure, shortened: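 TOV21G cells were implanted subcutaneously in athymic nude mice and grown to a standardized size. Mice got a single gavage dose of test compound (40–120 mg/kg in 20 % Trappsol) or vehicle. From 2 to 24 h later, tumor pFAK [Y397] was measured by ELISA alongside plasma drug levels. Time points were 4, 8 and 24 h after 80 or 120 mg/kg.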

[17] = test system: MDA-MB-361 breast tumors; assay: Tumor growth inhibition, MDA-MB-361 xenografts in mice; assay type: in vivo, mouse
Procedure, shortened: as §1

[18] = Tolerability in xenograft-bearing athymic nude mice; assay type: in vivo, mouse; conditions: 20–120 mg/kg daily for 3 weeks
Procedure, shortened: as §1

[19] = Tolerability / maximum tolerated dose in RIP-Tag2 mice; assay type: in vivo
[20] = target: T3, pFAK [Y397] (Mus musculus, UniProt P34152); assay: pFAK [Y397] ELISA in RIP-Tag2 tumors; assay type: in vivo; conditions: 4 h after a single 40-mg/kg dose
T3 sequence (P34152 whole entry, the tested form may be a part): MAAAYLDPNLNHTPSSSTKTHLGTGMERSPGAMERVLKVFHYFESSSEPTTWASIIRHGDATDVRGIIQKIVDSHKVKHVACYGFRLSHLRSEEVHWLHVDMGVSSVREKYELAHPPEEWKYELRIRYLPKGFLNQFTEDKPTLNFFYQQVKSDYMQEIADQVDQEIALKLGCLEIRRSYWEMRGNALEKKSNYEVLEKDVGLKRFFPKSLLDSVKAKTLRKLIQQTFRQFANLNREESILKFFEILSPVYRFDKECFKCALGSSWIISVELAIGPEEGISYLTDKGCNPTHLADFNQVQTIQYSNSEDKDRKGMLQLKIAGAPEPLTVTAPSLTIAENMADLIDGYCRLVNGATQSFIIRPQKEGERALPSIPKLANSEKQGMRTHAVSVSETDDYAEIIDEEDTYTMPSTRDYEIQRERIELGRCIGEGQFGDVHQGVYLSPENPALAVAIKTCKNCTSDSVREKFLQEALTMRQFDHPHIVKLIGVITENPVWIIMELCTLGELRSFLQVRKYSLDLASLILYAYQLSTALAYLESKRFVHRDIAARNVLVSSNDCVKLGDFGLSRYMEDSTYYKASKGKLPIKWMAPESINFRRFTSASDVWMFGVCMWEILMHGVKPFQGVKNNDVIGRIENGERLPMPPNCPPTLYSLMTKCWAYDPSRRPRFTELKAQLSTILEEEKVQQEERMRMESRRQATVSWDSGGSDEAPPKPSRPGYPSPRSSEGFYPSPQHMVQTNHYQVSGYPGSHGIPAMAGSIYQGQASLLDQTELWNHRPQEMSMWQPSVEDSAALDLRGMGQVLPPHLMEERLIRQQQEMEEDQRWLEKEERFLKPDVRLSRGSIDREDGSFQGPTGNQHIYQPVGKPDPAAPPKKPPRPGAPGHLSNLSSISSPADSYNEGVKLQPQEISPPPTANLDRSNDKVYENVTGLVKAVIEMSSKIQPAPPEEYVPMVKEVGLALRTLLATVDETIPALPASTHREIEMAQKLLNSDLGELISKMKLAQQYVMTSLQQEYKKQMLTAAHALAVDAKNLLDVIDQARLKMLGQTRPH
Procedure, shortened: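 14-week-old RIP-Tag2 mice received no treatment, one 40 mg/kg dose of test compound, or 20 % Trappsol, 4 or 8 h before sampling. Mice were perfused with PBS, and tumors were removed and frozen. Total FAK and pFAK [Y397] were measured by ELISA, with pancreas of RIP-Tag2-negative littermates as control; n = 4–12 per group.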

[21] = target: T3, pFAK [Y397]; assay: pFAK [Y397] immunohistochemistry in RIP-Tag2 liver and tumors; assay type: in vivo; conditions: 2 h after one 20-mg/kg dose
[22] = target: pFAK [Y861] (Mus musculus, UniProt P34152); assay: pFAK [Y861] immunohistochemistry in RIP-Tag2 liver and tumors; assay type: in vivo; conditions: for reduction of pFAK [Y861] staining in liver sinusoids: RIP-Tag2 mice
Sequence of pFAK [Y861] (P34152 whole entry, the tested form may be a part): as above
Procedure, shortened: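 RIP-Tag2 mice got one 20 mg/kg dose of test compound or 20 % Trappsol. pFAK [Y861] immunofluorescence was examined in liver sinusoids and tumors at 6 time points from 1 to 24 h (n = 4 mice per time point). Tissues were perfusion-fixed with 1 % PFA and frozen sections were stained; the time course gave a tissue half-life of inhibition.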

[23] = test system: liver metastases of pancreatic neuroendocrine tumors; assay: Liver metastasis in RIP-Tag2 mice; assay type: in vivo, mouse
Procedure, shortened: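 RIP-Tag2 transgenic mice (C57BL/6 background) were treated for 3 weeks from age 14 weeks with vehicle (20 % Trappsol daily), test compound 20 mg/kg daily, anti-VEGFR-2 antibody DC101 1 mg ip twice weekly, or both. At 17 weeks, visible liver metastases were scored at autopsy. Micrometastases (≥2 adjacent SV40 T-antigen-positive cells) were counted and sized in two 80-μm liver sections per mouse; n = 19–24 per group.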

[24] = test system: RSK1/2
[25] = target: Aurora kinase A (Homo sapiens, UniProt O14965)
[26] = target: Aurora kinase B (Homo sapiens, UniProt Q96GD4)
[27] = target: KDR (Homo sapiens, UniProt P35968)
[28] = test system: TOV21G cells; conditions: read-out: EC50 inhibition of proliferation, 3-D culture, 7 days
[29] = test system: IGROV1 cells; conditions: read-out: EC50 inhibition of proliferation, 3-D culture, 7 days
[30] = test system: eight human tumor cell lines; conditions: read-out: EC50 inhibition of proliferation in 3-D culture
[31] = test system: TOV21G tumors; assay: OXA-11 with cisplatin in TOV21G tumors in nude mice; assay type: in vivo; conditions: cisplatin given alone, 5 mg/kg
[32] = cellular mechanistic IC50, TOV21G cells
[33] = TOV21G xenografts, 120 mg/kg daily

T1 sequence (Q05397 whole entry): as the sequence (Q05397 whole entry) above

## CCOP(=O)(Cc1ccc(Nc2ncc(C(F)(F)F)c(Nc3ccc([C@H]4CC[C@H](N5CCN(C)CC5)CC4)c4c3C(=O)N(C)C4)n2)c(OC)c1)OCC [OXA-11, diethyl (3-methoxy-4-{ [4-({2-methyl-7-[trans-4-(4-methylpiperazin-1-yl)cyclo-hexyl]-3-oxo-2,3-dihydro-1H-isoindol-4-yl}amino)-5-(tri-fluoromethyl)pyrimidin-2-yl]amino}benzyl) phosphonate]
[1]
  IC50: 0.0012 nM
[2]
  inhibition of kinase in biochemical specificity screening: more than 50%
[3]
  Fold selectivity for FAK (FAK): 1×
[4]; cell lysates
  Fold selectivity for FAK over PYK2: 8×
[4]; [32]
  selectivity for FAK over PYK2: eightfold
[4]; read-out: OXA-11 IC50 (nM), PYK2, cellular mechanistic, cell lysates
  IC50: 80 nM
[5]; cell lysates
  Fold selectivity for FAK over Insulin receptor: >1000×
[5]; [32]
  selectivity for FAK over insulin receptor (IR, INSR): > 1000 fold
[5]; read-out: OXA-11 IC50 (nM), Insulin receptor, cellular mechanistic, cell lysates
  IC50: > 10000 nM
[6]; cell lysates
  Fold selectivity for FAK over SRC: >1000×
[6]; [32]
  selectivity for FAK over SRC: > 1000 fold
[6]; read-out: OXA-11 IC50 (nM), SRC, cellular mechanistic, cell lysates
  IC50: > 10000 nM
[7]
  IC50: 8 nM
[8]
  IC50: 18 nM
[9]
  IC50: 20 nM
[10]
  IC50: 32 nM
[11]
  IC50: 84 nM
[12]
  IC50: 0.8 nM
[13]
  EC50: 31 nM
[14]
  EC50: 0.5 nM
[15]; [33]
  inhibition of tumor growth: 77%
[15]; nude mice, 20–120 mg/kg daily for 3 weeks
  reduction in size of TOV21G tumors: 22–67%
[16]; TOV21G tumors, single dose 80 or 120 mg/kg, plasma levels back to baseline
  reduction of pFAK [Y397] at 24 h: approximately 25%
[16]; [33]
  suppression of pFAK [Y397]: 61%
[16]; read-out: pharmacodynamic EC50 of pFAK [Y397] inhibition, total OXA-11, TOV21G tumors in mice, 4, 8 and 24 h
  EC50: 102 nM
[17]; higher daily dose (120 mg/kg)
  inhibition of MDA-MB-361 tumor growth over 3 weeks: 95%
[17]; lower daily dose (40 mg/kg)
  inhibition of MDA-MB-361 tumor growth over 3 weeks: 60%
[18]
  dose-limiting toxicity: No dose-limiting toxicity
[19]; 40 or 60 mg/kg daily for at least 3 weeks
  tolerability: well tolerated
[19]; OXA-11 given with DC101
  maximum tolerated dose: 20 mg/kg
[19]; daily
  tolerable dosing: 20 to 60 mg/kg
[20]
  pFAK [Y397] activity in RIP-Tag2 tumors: significantly reduced
[21]
  staining for pFAK [Y397] in RIP-Tag2 tumors: reduced to nearly undetectable levels
[21]; RIP-Tag2 mice
  pFAK [Y397] immunofluorescence in liver sinusoids, less than baseline: 86%
[22]; 2 h after one 20-mg/kg dose
  staining for pFAK [Y861] in RIP-Tag2 tumors: reduced to nearly undetectable levels
[22]; RIP-Tag2 liver sinusoids, single dose 20 mg/kg
  tissue half-life of OXA-11 inhibition of pFAK [Y861]: about 4 h
[22]; 1 h after single dose 20 mg/kg
  reduction of pFAK [Y861] staining in liver sinusoids: 79%
[22]; 4 h after single dose 20 mg/kg
  reduction of pFAK [Y861] staining in liver sinusoids: 57%
[22]; 6 h after single dose 20 mg/kg
  reduction of pFAK [Y861] staining in liver sinusoids: 35%
[23]; 17-week old RIP-Tag2 mice after treatment for 3 weeks
  mice with liver metastases visible at autopsy: 10%
[23]; RIP-Tag2 mice, 3 weeks treatment
  size of liver micrometastases: about the same as in the vehicle group
[24]; cell lysates
  Fold selectivity for FAK over RSK1/2: 26×
[24]; [32]
  selectivity for FAK over RSK1/2: 26 fold
[24]; read-out: OXA-11 IC50 (nM), RSK1/2, cellular mechanistic, cell lysates
  IC50: 260 nM
[25]; cell lysates
  Fold selectivity for FAK over Aurora kinase A: >1000×
[25]; [32]
  selectivity for FAK over aurora kinase A (AURKA): > 1000 fold
[25]; read-out: OXA-11 IC50 (nM), Aurora kinase A, cellular mechanistic, cell lysates
  IC50: > 10000 nM
[26]; cell lysates
  Fold selectivity for FAK over Aurora kinase B: >1000×
[26]; [32]
  selectivity for FAK over aurora kinase B (AURKB): > 1000 fold
[26]; read-out: OXA-11 IC50 (nM), Aurora kinase B, cellular mechanistic, cell lysates
  IC50: > 10000 nM
[27]; cell lysates
  Fold selectivity for FAK over KDR: >1000×
[27]; [32]
  selectivity for FAK over KDR (VEGFR-2, FLK1): > 1000 fold
[27]; read-out: OXA-11 IC50 (nM), KDR, cellular mechanistic, cell lysates
  IC50: > 10000 nM
[28]
  EC50: 9 nM
[29]
  EC50: 0.3 nM
[30]; TOV21G, OVCAR3, OVCAR5 and IGROV1 cells (high baseline pFAK [Y397])
  EC50: 0.3 to 14.5 nM
[30]; four other cell lines with lower baseline pFAK [Y397]
  EC50: > 100 nM

## N.N.[Cl][Pt][Cl] [cisplatin]
[31]
  effect on pFAK [Y397] in TOV21G-cell tumors: increased pFAK [Y397]
